One series addresses T1, Adenosine receptor A1 (Homo sapiens, UniProt P30542).
T1 sequence (P30542 whole entry): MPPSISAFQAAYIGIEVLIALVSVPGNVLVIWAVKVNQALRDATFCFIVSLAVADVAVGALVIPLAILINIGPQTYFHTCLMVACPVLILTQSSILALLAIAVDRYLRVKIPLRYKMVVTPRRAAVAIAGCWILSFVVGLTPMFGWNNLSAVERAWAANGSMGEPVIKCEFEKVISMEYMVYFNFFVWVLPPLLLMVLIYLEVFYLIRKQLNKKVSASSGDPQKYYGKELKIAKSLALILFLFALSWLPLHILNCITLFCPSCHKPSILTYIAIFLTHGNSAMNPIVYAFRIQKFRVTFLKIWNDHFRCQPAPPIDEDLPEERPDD
Nature of the series: Displacement of [3H]-DPCPX from human adenosine A1 receptor expressed in CHO cells after 30 mins by scintillation counting. Type of series: cell-based. In a few lines: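 CHO-hA1 membranes at 10.8 μg protein/well, pretreated with adenosine deaminase (2 U/mL, 30 min, 37 C), were incubated with 1 nM [3H]-DPCPX in 50 mM Tris/HCl pH 7.4 for 30 min at 25 C across 10 compound concentrations. Filtration on PEI-soaked GF/B, scintillation counting. Nonspecific binding by CGS15943. Ki by Cheng-Prusoff. Means of ≥2 determinations.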

Series [1] can be described thus: Ratio of drug level whole brain to plasma in abcb1a-deficient mouse at 1 mg/kg, po after 50 mins.
Series [2] can be described thus: Primary phase half life in Sprague-Dawley rat at 0.5 mg/kg, iv and 1 mg/kg, po. Type of series: ADME, organism-based. Particulars: in vivo. In a few lines: (§1)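 Awake Sprague-Dawley rats carrying a carotid catheter were dosed with 0.5 mg/kg iv or 1 mg/kg po in aqueous 25% cremophore, n = 3 per route. Ten 100 μL blood samples were collected automatically over 20 h. Plasma was assayed by HTLC-MS/MS. Parameters came from a two-compartment model with first-order absorption (po) and elimination.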

A further series has as its system Mus musculus. Kind of series: Displacement of [3H]SCH58261 from po dosed NMRI mouse striatum by liquid scintillation counting. Type of series: functional.
For the next series, the target named is Cytochrome P450 2C9 (Homo sapiens, UniProt P11712). Nature of the series: Inhibition of recombinant CYP2C9 after 45 mins. Type of series: ADME.
Sequence of Cytochrome P450 2C9 (P11712 whole entry): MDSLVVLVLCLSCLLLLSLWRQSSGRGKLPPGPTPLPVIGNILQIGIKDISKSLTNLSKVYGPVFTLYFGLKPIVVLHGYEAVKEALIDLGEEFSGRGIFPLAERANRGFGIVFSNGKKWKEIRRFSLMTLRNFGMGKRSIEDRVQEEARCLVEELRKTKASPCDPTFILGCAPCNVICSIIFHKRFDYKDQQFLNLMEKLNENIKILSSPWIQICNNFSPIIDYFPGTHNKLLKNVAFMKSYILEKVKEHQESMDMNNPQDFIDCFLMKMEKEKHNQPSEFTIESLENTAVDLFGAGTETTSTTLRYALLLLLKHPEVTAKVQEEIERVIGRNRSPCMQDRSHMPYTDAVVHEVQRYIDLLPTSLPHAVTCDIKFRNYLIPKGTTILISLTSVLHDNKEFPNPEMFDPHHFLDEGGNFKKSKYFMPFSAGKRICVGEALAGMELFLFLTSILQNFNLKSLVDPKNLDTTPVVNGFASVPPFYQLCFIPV
Series [3] is described as follows: Terminal half life in Sprague-Dawley rat at 0.5 mg/kg, iv and 1 mg/kg, po. Particulars: in vivo. Type of series: ADME, organism-based. In a few lines:
as §1

Another series is filed under the species Homo sapiens. Kind of series: Selectivity ratio of Ki for human adenosine A1 receptor to Ki for human adenosine A2A receptor.
Series [4] in a line: Protein binding in human serum at 1 uM after 60 mins by LC/MS-MS. Type of series: ADME, cell-free. The settings on record: read-out: PPB (converted).
Series [5] concerns Hepatocyte. Nature of the series: Intrinsic clearance in rat hepatocytes at 0.2 uM after 60 mins. Type of series: ADME, cell-based, Liver. Particulars: 1 h. In a few lines: (§2)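 Pooled cryopreserved hepatocytes: human (three donors), male Sprague-Dawley rat (two donors), male beagle dog (two donors). Cells at 10^6/mL in DMEM with 5 mM HEPES, 37 C, 15 min preincubation; compound at 0.2 μM. Samples at 0-60 min, depletion by LC-MS/MS. t1/2 scaled to CLint with 120 (human, rat) or 240 (dog) million cells/g liver. n = 1.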

A further series deals with Cytochrome P450 2D6 (Homo sapiens, UniProt P10635). Kind of series: Inhibition of recombinant CYP2D6 after 45 mins. Type of series: ADME. In a few lines:
(§3)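 Recombinant CYP supersomes incubated in phosphate buffer with eight compound concentrations (40-0.02 μM) and fluorogenic substrates. CYP1A2: 7-ethoxy-3-cyanocoumarin 10 μM, 28 min. CYP2C19: same substrate 50 μM, 45 min. CYP2D6: AMMC 3 μM, 45 min. CYP3A4: resorufin benzyl ether 100 μM, 30 min. Fluorescent metabolite read; IC50 relative to uninhibited controls.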

The next series deals with T2, Adenosine receptor A3 (Homo sapiens, UniProt P0DMS8).
T2 sequence (P0DMS8 whole entry): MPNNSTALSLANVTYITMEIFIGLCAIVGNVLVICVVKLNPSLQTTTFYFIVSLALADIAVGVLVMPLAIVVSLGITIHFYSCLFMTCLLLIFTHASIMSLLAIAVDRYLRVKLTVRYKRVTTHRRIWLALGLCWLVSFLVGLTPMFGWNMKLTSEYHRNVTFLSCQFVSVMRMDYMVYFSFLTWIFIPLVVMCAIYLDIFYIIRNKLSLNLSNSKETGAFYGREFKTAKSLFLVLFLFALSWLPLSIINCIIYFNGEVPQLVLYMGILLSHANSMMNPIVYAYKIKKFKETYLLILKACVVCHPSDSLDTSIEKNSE
Kind of series: Displacement of [3H]-AB-MECA from human recombinant adenosine A3 receptor expressed in CHO-K1 cells after 60 mins. Type of series: cell-based. In general terms: In a radioligand displacement assay an active substance lowers the binding of a labelled ligand.

For another series, the target named is Adenosine receptor A2a (Homo sapiens, UniProt P29274). Nature of the series: Displacement of [3H]-ZM241385 from human adenosine A2A receptor expressed in high five cells after 30 mins by scintillation counting.
Sequence of Adenosine receptor A2a (P29274 whole entry): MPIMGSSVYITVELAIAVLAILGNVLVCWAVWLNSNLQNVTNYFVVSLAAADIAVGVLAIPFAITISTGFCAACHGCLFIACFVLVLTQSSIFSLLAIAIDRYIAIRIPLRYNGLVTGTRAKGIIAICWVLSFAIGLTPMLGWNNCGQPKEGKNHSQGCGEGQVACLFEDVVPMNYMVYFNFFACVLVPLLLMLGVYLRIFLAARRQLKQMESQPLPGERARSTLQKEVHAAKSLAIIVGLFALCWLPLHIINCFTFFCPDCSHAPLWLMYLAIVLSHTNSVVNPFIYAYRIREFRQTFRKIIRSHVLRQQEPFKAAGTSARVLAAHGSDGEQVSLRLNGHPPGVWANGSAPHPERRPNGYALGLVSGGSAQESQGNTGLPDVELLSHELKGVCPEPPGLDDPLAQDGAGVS
Series [6] in a line: Apparent permeability from apical to basolateral side in human Caco2 cells at 1 uM after 21 to 28 days. Type of series: ADME, cell-based. The settings on record: caco-2. In a few lines:
(§4)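 Caco-2 cells grown 21-28 days on permeable filters. A 2 mM DMSO stock was diluted into Hanks-HEPES pH 7.4. Dosing solution went into the apical (A-B) or basolateral (B-A) chamber, and the opposite chamber was sampled over 240 min with buffer replacement. Efflux ratio = Papp,B-A/Papp,A-B. Mean ± SD, n = 3.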

Series [7] concerns Hepatocyte. Nature of the series: Intrinsic clearance in human hepatocytes at 0.2 uM after 60 mins. The settings on record: 1 h. Type of series: ADME, cell-based, Liver. In a few lines:
as §2

A further series has as its target T3, Cytochrome P450 1A2 (Homo sapiens, UniProt P05177).
T3 sequence (P05177 whole entry): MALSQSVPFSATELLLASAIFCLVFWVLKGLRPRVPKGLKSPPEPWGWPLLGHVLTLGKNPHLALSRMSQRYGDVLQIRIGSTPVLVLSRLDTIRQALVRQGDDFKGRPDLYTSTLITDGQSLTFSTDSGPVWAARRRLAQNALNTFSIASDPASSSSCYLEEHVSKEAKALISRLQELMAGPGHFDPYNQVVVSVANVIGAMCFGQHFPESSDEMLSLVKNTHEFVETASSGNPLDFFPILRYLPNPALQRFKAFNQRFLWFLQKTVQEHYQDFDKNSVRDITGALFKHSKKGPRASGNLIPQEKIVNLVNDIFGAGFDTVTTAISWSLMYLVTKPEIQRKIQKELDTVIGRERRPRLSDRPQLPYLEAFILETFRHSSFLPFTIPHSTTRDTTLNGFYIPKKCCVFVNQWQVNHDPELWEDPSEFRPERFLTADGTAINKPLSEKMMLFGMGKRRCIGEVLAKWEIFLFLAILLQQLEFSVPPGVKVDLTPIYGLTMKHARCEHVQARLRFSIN
Nature of the series: Inhibition of recombinant CYP1A2 after 28 mins. Type of series: ADME. In short, it runs like this:
as §3

Series [8] in a line: Volume of distribution at steady state in Sprague-Dawley rat at 0.5 mg/kg, iv and 1 mg/kg, po. The settings on record: in vivo, read-out: Vdss. Type of series: ADME, organism-based. In short, it runs like this: as §1
Series [9] is described as follows: Protein binding in rat serum at 1 uM after 60 mins by LC/MS-MS. Type of series: ADME, cell-free. The settings on record: read-out: PPB (converted).
Series [10] in a line: Apparent permeability from basolateral to apical side in human Caco2 cells at 1 uM after 21 to 28 days. Type of series: ADME, cell-based. The settings on record: caco-2. In a few lines: as §4

Molecules are shown by their SMILES.

The values below come from ChEMBL document CHEMBL1671809, “Discovery of phosphoric acid mono-{2-[(E/Z)-4-(3,3-dimethyl-butyrylamino)-3,5-difluoro-benzoylimino]-thiazol-3-ylmethyl} ester (Lu AA47070): a phosphonooxymethylene prodrug of a potent and selective hA(2A) receptor antagonist” (J Med Chem, 2011).

The Ki is a dissociation constant, usually derived from enzyme kinetics or from competition with a known ligand. One may read the Kp as the ratio of the level in a tissue or fluid to that in plasma or blood. For orientation: half-life means how long it takes for the measured level to halve. A high value points to slow loss. The term ED50 denotes the midpoint of the dose-response relation. Low readings indicate an effect at a small dose, high ones a need for a large dose. A word on the IC50: it is the concentration at which inhibition is half-maximal. As a reminder, the Papp A→B is how fast a substance crosses the layer from the apical side. A word on the Papp B→A: it is the apparent permeability from the basolateral to the apical side of a cell layer.

Sequence of Cytochrome P450 2D6 (P10635 whole entry): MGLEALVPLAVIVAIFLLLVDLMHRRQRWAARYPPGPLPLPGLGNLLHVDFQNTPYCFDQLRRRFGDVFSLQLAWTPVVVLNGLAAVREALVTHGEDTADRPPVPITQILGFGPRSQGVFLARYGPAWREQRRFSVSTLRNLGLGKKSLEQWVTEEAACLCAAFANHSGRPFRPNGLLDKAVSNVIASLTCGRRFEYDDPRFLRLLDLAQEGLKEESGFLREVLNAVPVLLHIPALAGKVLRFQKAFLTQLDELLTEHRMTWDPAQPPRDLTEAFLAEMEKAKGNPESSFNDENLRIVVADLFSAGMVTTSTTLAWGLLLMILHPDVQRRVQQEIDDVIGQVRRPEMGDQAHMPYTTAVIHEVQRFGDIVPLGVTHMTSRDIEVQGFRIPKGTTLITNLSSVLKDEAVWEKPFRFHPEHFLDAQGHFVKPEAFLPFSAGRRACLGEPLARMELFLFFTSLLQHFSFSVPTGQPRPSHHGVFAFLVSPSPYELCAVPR

Consider `CC(C)(C)CC(=O)Nc1c(F)cc(C(=O)Nc2nccs2)cc1F`, for which the results for the Ki at Adenosine receptor A1, on Adenosine receptor A3 and on Adenosine receptor A2a were 0.41 µM, above 10 µM and 0.0059 µM, respectively. Besides, the partition ratio (Kp) at 50 min in [1] is 0.8. Also, the half-life was 1.2 h in series [2] and 7.8 h in series [3]. In the series on Mus musculus, the Activity result was “Dose-dependent effect”. The compound also returned a 50% effective dose (ED50) in the series with Mus musculus of 1.1 mg/kg. In addition, the IC50 at Cytochrome P450 2C9, at Cytochrome P450 2D6 and on Cytochrome P450 1A2 was above 40 µM in each case. In the series listed under Homo sapiens, the Ratio Ki came out at 69. Further, the fraction unbound at 1 h, 1 µM is 0.15 in series [4] and 0.03 in [9]. Also, the CL in the series on Hepatocyte [5] was 12 mL/min; in the series on Hepatocyte [7], 600 mL/min. Moreover, in series [6], the Papp A→B at 1 µM was determined as 88 ×10⁻⁶ cm/s. Moreover, the Vd in series [8] is 1 L/kg. Moreover, in series [10], the Papp B→A at 1 µM is 67 ×10⁻⁶ cm/s.
